The values below come from ChEMBL document CHEMBL4229502, “Asperidines A-C, pyrrolidine and piperidine derivatives from the soil-derived fungus Aspergillus sclerotiorum PSU-RSPG178” (Bioorg Med Chem, 2018).

Activity calls are given as the source filed them. No cut-off for these calls is given here.

As a reminder, the IC50 is the midpoint of a concentration-inhibition curve. What is called inhibition is how much of the control response was suppressed.

Series [1] deals with Vero. Description: Cytotoxicity against African green monkey Vero cells by GFP-based assay. It is filed as cell-based. Particulars: Chlorocebus sabaeus. Summed up:
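Vero cell assay run in triplicate following a previously published method, with ellipticine as reference drug; IC50 reported.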

Series [2] concerns the target T1, 3-hydroxy-3-methylglutaryl-coenzyme A reductase (Homo sapiens) (UniProt P04035).
T1 sequence (whole entry): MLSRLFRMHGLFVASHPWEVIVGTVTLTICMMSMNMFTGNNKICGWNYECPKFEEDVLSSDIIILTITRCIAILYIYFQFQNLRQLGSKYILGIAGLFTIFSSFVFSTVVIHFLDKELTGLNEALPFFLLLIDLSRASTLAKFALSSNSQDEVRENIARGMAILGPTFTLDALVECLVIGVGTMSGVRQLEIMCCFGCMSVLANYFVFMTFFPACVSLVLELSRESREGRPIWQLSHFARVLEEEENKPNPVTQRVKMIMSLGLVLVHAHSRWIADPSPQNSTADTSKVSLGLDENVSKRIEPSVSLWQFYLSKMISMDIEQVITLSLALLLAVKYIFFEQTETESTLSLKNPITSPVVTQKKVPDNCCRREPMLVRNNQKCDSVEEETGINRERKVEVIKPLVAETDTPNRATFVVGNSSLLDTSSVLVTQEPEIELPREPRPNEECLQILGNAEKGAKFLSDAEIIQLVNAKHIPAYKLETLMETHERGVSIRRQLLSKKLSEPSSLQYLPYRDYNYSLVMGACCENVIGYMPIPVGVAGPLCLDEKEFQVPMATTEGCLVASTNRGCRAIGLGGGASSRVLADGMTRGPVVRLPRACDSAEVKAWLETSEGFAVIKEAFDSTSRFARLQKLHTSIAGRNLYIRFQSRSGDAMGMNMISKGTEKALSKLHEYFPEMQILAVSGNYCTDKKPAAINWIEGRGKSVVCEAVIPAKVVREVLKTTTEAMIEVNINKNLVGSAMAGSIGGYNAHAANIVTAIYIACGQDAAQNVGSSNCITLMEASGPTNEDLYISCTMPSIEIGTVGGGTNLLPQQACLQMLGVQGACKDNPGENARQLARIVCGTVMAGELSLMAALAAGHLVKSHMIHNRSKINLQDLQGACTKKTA
Description: Inhibition of human HMG-CoA reductase catalytic domain at 200 uM using HMG-CoA as substrate measured every 20 secs for 10 mins relative to control. In short, it runs like this:
(§1)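 Cell-free kit assay: human HMGR catalytic domain added to buffer with NADPH and HMG-CoA to start the reaction at 37 °C. NADPH oxidation followed as A340 every 20 s for 10 min. Results expressed as percent inhibition of untreated control, n = 3.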

In series [3] the target is Cystic fibrosis transmembrane conductance regulator (Homo sapiens, UniProt P13569). In words: Inhibition of CFTR-mediated forskolin-induced chloride secretion in human T84 cells after 15 mins by short-circuit current analysis. It is filed as cell-based. Summed up:
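T84 monolayers grown on 1 cm² porous inserts (500,000 cells/insert) until TEER > 1000 Ω·cm², then mounted in Ussing chambers. Symmetrical Krebs solution (pH 7.3, 10 mM glucose) was gassed with 95% O2/5% CO2 at 37 °C. Chloride secretion was stimulated with 20 µM forskolin, then compound added apically at varied concentrations. Short-circuit current recorded; IC50 from Hill equation.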

The test system of series [4] is Caco-2. Description: Antioxidant activity in human Caco2 cells assessed as decrease in reactive oxygen species level after 24 hrs by DCFH-DA dye-based fluorescence assay. It is filed as functional, cell-based. Summed up:
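Caco-2 cells (ATCC, passages 2–22, DMEM/F-12 with 10% FBS) were exposed 24 h at 12.5–100 µM. They were then loaded with 10 µM DCFH-DA for 1 h at 37 °C in the dark and incubated 30 min without H2O2. Fluorescence was read at ex 495/em 527 nm. Means ± S.E.M., n = 3, vs untreated control cells.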

In series [5] the test system is Caco-2. In words: Cytotoxicity against human Caco2 cells assessed as decrease in cell viability at 12.5 to 100 uM after 24 hrs by MTT assay. Particulars: caco-2, 24 h. It is filed as cell-based. Summed up:
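Caco-2 cells (ATCC, passages 2–22, DMEM/F-12 with 10% FBS) were plated at 2.5 × 10^4 cells/well for 24 h, then exposed to 12.5, 25, 50, 75 and 100 µM for 24 h. After washing, cells got 5 mg/mL MTT for 4 h, crystals were dissolved in DMSO and A570 read. Viability is % of control, means ± S.E.M., n = 5.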
(Tetrazolium dyes change colour on reduction, which living cells bring about.)

Series [6] concerns Caco-2. Description: Antioxidant activity in human Caco2 cells assessed as decrease in H2O2-induced reactive oxygen species level after 24 hrs by DCFH-DA dye-based fluorescence assay. It is filed as functional, cell-based. Summed up:
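Caco-2 cells (ATCC, passages 2–22, DMEM/F-12 with 10% FBS) were treated 24 h at 12.5–100 µM. They were loaded with 10 µM DCFH-DA for 1 h at 37 °C in the dark, then exposed to 0.5 mM H2O2 for 30 min and washed twice. Fluorescence was read at ex 495/em 527 nm. Means ± S.E.M., n = 3, vs H2O2-exposed control cells.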

Series [7] concerns the target T1, 3-hydroxy-3-methylglutaryl-coenzyme A reductase (Homo sapiens). In words: Inhibition of human HMG-CoA reductase catalytic domain at 1 uM using HMG-CoA as substrate measured every 20 secs for 10 mins relative to control. In short, it runs like this: as §1

With `Cc1c2ccncc2c(C)c2c1[nH]c1ccccc12` [ELLIPTECINE], in series [1], it took 4.06 µM to reach half-maximal inhibition (IC50).
Take `CCCCCCCC[C@@H]1CC[C@H](O)[C@H](Cc2ccccc2)N1C`: the values for the inhibition in series [2] and in series [3] were 29% and “Dose-dependent effect”, respectively. For the same molecule, the Activity result was “Dose-dependent effect” in series [4], “Non-Toxic” in series [5] and “Dose-dependent effect” in series [6]. Further, in series [1], the half-maximal inhibitory concentration (IC50) stood at 51.5 µM.
On to `CCCCCCCCC[C@@H]1C[C@H](O)[C@H]2C[N@]1O[C@@H]2c1ccccc1`, for which the inhibition entry in series [2] is “inactive”. Also, it took 58.6 µM to reach half-maximal inhibition in series [3] (IC50). Further, the Activity result in series [4] was “Dose-dependent effect”; in series [1], “Non-Toxic”; in series [5], “Non-Toxic”; in series [6], “Dose-dependent effect”.
`CC[C@H](C)C(=O)O[C@H]1C[C@H](O)C=C2C=C[C@H](C)[C@H](CC[C@@H](O)C[C@@H](O)CC(=O)O)[C@H]21` gave an inhibition in series [7] of 86%.
